# T cruzi repl = inhibitors of intracellular T. cruzi growth, primary screen, luminescence, NIH3T3 host cells; T. cruzi beta-gal in NIH3T3, 90 h; inhibition, % (no concentration beside the values); hit rate 1.4% among 300,000; AID 1885, 2009;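 active means mean inhibition across valid replicates above about 55%, limit read from the data; inconclusive means mean below that limit but half or more replicates reach it; inactive means mean below it, under half of replicates reach it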;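 further: signal also drops with host cell toxicity which is not excluded here; 0% = plate median of DMSO wells and 100% = zero luminescence signal; higher percent means less beta-gal luminescence so fewer parasites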
#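 Test system: β-gal T. cruzi (Tulahuen C4) inside NIH/3T3 cells / Quantity: 5,000 cells/well / Measured by: luminescence from GalScreen with 0.05% NP40, read after 60 min / Medium: DMEM plus 2% FBS / Measure: parasite load inhibition, % / Reagent: Tulahuen C4 trypomastigotes, 5000/well / Schedule: co-culture of at least 90 h after 3 h attachment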
# CHT PAM = CHT positive allosteric modulators, primary screen, cell-based, membrane potential dye, choline EC20; High affinity choline transporter 1 (Homo sapiens), Q9GZV3; CHT-expressing cells; active compounds read high; LV-AA mutant CHT in HEK293 cells; B-score at 10 µM; hit rate 0.49% among 310,000; AID 488977, 2010;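 active means initial fluorescence not abnormally high and integrated response B-score, plate-corrected, over 3 SD above library mean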
# Target sequence (Q9GZV3 whole entry, looked up): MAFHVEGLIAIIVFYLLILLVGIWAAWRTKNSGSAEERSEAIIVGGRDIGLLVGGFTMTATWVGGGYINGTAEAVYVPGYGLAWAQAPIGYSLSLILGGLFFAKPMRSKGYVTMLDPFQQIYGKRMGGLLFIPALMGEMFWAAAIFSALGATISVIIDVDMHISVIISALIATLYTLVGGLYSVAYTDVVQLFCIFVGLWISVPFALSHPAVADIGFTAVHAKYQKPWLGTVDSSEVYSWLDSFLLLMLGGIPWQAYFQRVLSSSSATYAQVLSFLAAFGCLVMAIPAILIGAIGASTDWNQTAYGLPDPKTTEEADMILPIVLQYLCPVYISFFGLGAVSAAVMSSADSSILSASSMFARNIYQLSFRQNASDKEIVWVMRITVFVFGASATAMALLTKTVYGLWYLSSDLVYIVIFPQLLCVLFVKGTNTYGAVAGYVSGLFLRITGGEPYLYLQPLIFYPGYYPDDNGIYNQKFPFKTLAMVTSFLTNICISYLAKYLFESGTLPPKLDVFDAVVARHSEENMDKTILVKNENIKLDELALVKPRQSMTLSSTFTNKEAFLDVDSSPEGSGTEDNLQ
# CHT inh = inhibitors of human choline transporter CHT; High affinity choline transporter 1 (Homo sapiens), Q9GZV3; hit rate 0.86% among 310,000; CHT-expressing cells, membrane potential dye, choline response; active compounds read low; B-score at 10 µM; AID 488975, 2010;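 active means B-score over 3 SD under the library average, and starting fluorescence ratio not unusually high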;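 further: choline stimulus applied at its EC90 after an EC20 pre-addition; B-score computed on integrated fluorescence ratio after choline addition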
# PolyA inh = polyadenylation inhibitors in yeast reporter cells, primary screen, luminescence, S. cerevisiae; hit rate 0.02% among 300,000; activity score, % at 12 µM; S. cerevisiae SKY197-pL101 polyadenylation reporter, beta-gal luminescence; efflux-impaired pdr1/pdr3 knockout yeast; score 100 = 6 SD above DMSO; AID 1875, 2009;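 active means lowest replicate activity score at least 50, where 100 means six control SD above control mean; inconclusive means lowest score under 50 but half or more replicates reach 50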;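 further: yeast exposed to compound for 9 h at 30 °C; higher score means more reporter readthrough which indicates perturbed polyadenylation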
# CHT block conf = CHT inhibitors, confirmation, cell-based, membrane potential dye, duplicate; shares compounds with CHT inh; CHT-expressing cells, choline membrane potential dye; LV-to-AA substituted CHT, HEK293 cells; CHT activity remaining % of control (active compounds read low), % at 10 µM; hit rate 70% among 2,400; AID 493221, 2011;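 active means choline transporter activity left, mean of duplicates at 10 µM, below buffer-only control mean minus 3 SD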;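 further: depolarization triggered by choline at its EC90 following an EC20 pre-addition; 0% = hemicholinium-3 full block and 100% = buffer-only control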
# HEK293 CHT ctr = membrane potential effects in parental HEK293, counter-screen for CHT inhibitor project, cell-based, membrane potential dye. shares compounds with CHT inh. choline response; active = decrease or increase beyond buffer ±3SD. membrane potential ratio readout (active if shifted either direction beyond buffer ±3SD; no single direction) at 10 µM. hit rate 4% among 2,400. AID 493222, 2011;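 further: parental cells lack the transporter so any hit is non-specific; ratio is peak minus trough fluorescence over baseline after EC90 choline challenge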
# Starred values were filed as active, the others as inactive; i = inactive; ? = inconclusive; nt = no result given. The list is not random: actives were taken first. Their share in the collection is about 2.6%.
SMILES,T cruzi repl,CHT PAM,CHT inh,PolyA inh,CHT block conf,HEK293 CHT ctr
Cc1ccccc1NC(=O)CCCN1C(=O)C2CC=CCC2C1=O (stereo not given),-10,i,i,3,nt,nt
CCOc1ccccc1C(=O)Nc1ccc(S(=O)(=O)Nc2nccc(C)n2)cc1,-2,i,i,-6,nt,nt
COC(C(=O)N/N=C/c1ccc(OCC(=O)N2CCOCC2)cc1)c1ccccc1 (stereo not given),-15,i,i,27,nt,nt
COc1cccc(OC)c1C(=O)NC(=S)N1CCCCC1c1cccnc1 (stereo not given),51,i,i,-1,nt,nt
CSC1=NS(=O)(=O)c2c(C)nn(C)c2S1,-15,i,-8*,-4,29%*,i
Cc1c(C)n(CCc2ccccc2)c2ncnc(NN)c12,5,i,-6.1*,2,61%*,i
Cc1ccc(OCCCCN2CCCCC2)c(C)c1,29,i,i,-13,nt,nt
COc1ccc(-c2csc(Nc3cccnc3)n2)cc1OC,19,i,i,8,nt,nt
Cc1ccc(CN2CC(C(=O)Nc3cc(C)ccn3)CC2=O)cc1 (stereo not given),-8,i,i,-3,nt,nt
O=C1CCCN1CC(O)CS(=O)(=O)Cc1ccccc1Cl (stereo not given),-10,i,i,8,nt,nt
COCCN1Cc2cccc(C(=O)NCC3CCN(CC(C)C)C3)c2C1=O (stereo not given),35,i,i,7,nt,nt
CC(=O)N1CCN(c2cc(N3CCCC3)c(F)cc2[N+](=O)[O-])CC1,7,i,i,4,nt,nt
COc1cc(C)c(S(=O)(=O)N2CCOCC2)cc1C(C)C,3,i,i,-18,nt,nt
CCOc1ccccc1NC(=O)NC1CCN(CC(=O)Nc2ccc3c(c2)OCCO3)CC1,14,i,i,-25,nt,nt
Fc1ccc(CNc2ccc(N3CCN(Cc4ccccc4)CC3)cc2)cc1,2,i,i,-56,i,i
O=C(CSc1nnc(NC(=O)c2ccco2)s1)Nc1ccccc1Br,-9,i,i,-7,nt,nt
CS(=O)(=O)N1CCc2cc(S(=O)(=O)N3CCCCC3)ccc21,-16,i,-7.5*,1,i,i
Oc1c(Br)cc(/C=N/Nc2ccc(Cl)nn2)cc1Br,5,i,i,-8,nt,nt
CCOC(=O)c1ccc(CC(=O)c2ccc(O)cc2O)o1,4,i,-6*,12,68%*,i
CCCCN(C(=O)c1ccc(S(=O)(=O)N2CCC(C)CC2)cc1)C1CCS(=O)(=O)C1 (stereo not given),4,i,i,-9,nt,nt
Cc1ccc(-c2cc(C(=O)NCCCn3ccnc3)c3cc(Br)ccc3n2)o1,nt,i,-9.2*,nt,24%*,i
CCOCCCNS(=O)(=O)c1ccc(NC(=O)c2ccc(OC)c([N+](=O)[O-])c2)cc1,-3,i,i,7,nt,nt
O=C(Nc1ccc(S(=O)(=O)NC2=NCCCCC2)cc1)C1COc2ccccc2O1 (stereo not given),-7,i,-5.1*,5,40%*,i
Cc1cc([N+](=O)[O-])nn1CCCC(=O)Nc1sc2c(c1C(N)=O)CCC(C)C2 (stereo not given),1,i,i,1,nt,nt
COc1ccc(C(CNC(=O)CSc2ccccc2F)N2CCOCC2)cc1 (stereo not given),4,i,i,9,nt,nt
SMILES,T cruzi repl,CHT PAM,CHT inh,PolyA inh,CHT block conf,HEK293 CHT ctr
COc1ccc(OCC(O)Cn2c(=N)n(Cc3ccccc3)c3ccccc32)cc1 (stereo not given),0,i,-5.3*,10,31%*,i
CCOC(=O)C1CCN(C(=O)COC(=O)c2nn(C)c(=O)c3ccccc23)CC1,-19,i,i,5,nt,nt
CC(=O)/C(=C\N(C)C)Sc1ccc(Cl)cc1,4,i,i,10,nt,nt
O=C(NCCc1ccccc1)c1ccc2c(=O)[nH]c3c(C(=O)NCC4CCCO4)sc(=S)n3c2c1 (stereo not given),-6,i,-10*,-5,-19%*,i
COc1cc(CNc2ccc(N3CCCCC3)cc2)ccc1OCC(=O)NC(C)(C)C,38,i,-9.9*,-24,47%*,i
COc1ccc(/C=C2\CCc3ccccc3C2=O)cc1Cn1nc(C)cc1C,15,i,i,-30,nt,nt
Cc1ccc(C(=O)NCC(=O)OCC(=O)Nc2ccccc2C#N)s1,-6,i,-13*,17,65%*,i
CCCCc1ccc(NC(=O)CSc2nc(=O)n(CCN3CCOCC3)c3c2CCC3)cc1,15,i,i,13,nt,nt
CCOC(=O)c1cccc(Nc2ncnc3ccccc23)c1,9,i,-8.2*,-9,25%*,i
CC1CCC(NC(=O)c2cccc(S(=O)(=O)N3CCN(C)CC3)c2)CC1 (stereo not given),-16,i,-13*,14,9.1%*,i
Cn1cnnc1Sc1nc([N+](=O)[O-])nn1C,15,i,i,5,nt,nt
O=C(C[n+]1cccc(Br)c1)c1cccs1,-2,i,-9.2*,11,26%*,i
S=C(NCC1CCCO1)Nc1cc(Cl)c(Cl)cc1Cl (stereo not given),-14,i,-9.9*,-37,41%*,i
O=C(Nc1ccc(S(=O)(=O)Nc2cnc3ccccc3n2)cc1)c1ccc(Cl)cc1Cl,5,i,-13*,0,-9.5%*,i
CCCCCCCNC(=O)CN1C(=O)CSc2ccc(S(=O)(=O)N3CCOCC3)cc21,-1,i,i,-13,nt,nt
NS(=O)(=O)c1ccc(CCNC(=O)c2ccc(NC3=NC4CS(=O)(=O)CC4S3)cc2)cc1 (stereo not given),-7,i,i,-5,nt,nt
O=C1/C(=C\c2ccccn2)SC(=S)N1c1ccc(S(=O)(=O)Nc2nccs2)cc1,-18,i,-7*,-9,i,i
O=C(NC1CCCCC1)c1ccc(OC2CCN(Cc3ccccn3)CC2)cc1,-12,i,-13*,1,-6.3%*,i
O=C(N/N=C/c1cccc(F)c1)c1c(O)c2ccccc2[nH]c1=O,3,i,i,?,nt,nt
c1ccc(C[C@H]2CN=C(Nc3ccccc3)N2CCC2CCCC2)cc1,nt,i,-6.8*,nt,56%*,i
NS(=O)(=O)c1ccc(CNc2ccc3ccccc3n2)cc1,-13,i,-9.3*,0,21%*,i

# Compound activity: PubChem, several laboratories
